# Screening data from PubChem.
# Only some compounds are listed: those with a hit (about 2.3% of all), similar ones and a draw of the others.
# CR mimetic SO: yeast age-related superoxide inhibition as caloric restriction mimetic; S. cerevisiae aged cells, superoxide DHE fluorescence; hits give low values; 330,000 compounds, 0.18% hits; AID 2690; superoxide response (% of plate mean), % at 10 µM;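 active means superoxide response under a set limit, about three screen SD below normal, cut at about 65% in these data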;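 further: yeast aged for seven days with compound at 30 °C before DHE staining; 100% = average MFI of all compound-treated wells on the plate with controls excluded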
# TRPC4 block: TRPC4 (mouse) channel inhibition; Q9QUQ5; HEK293 TRPC4beta/mu-opioid, DAMGO-evoked Fluo4 calcium flux; hits give low values; B-score at 10 µM; 300,000 compounds, 0.39% hits;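 active means B-score over 3 SD under the library average, no early fluorescence shift, positive overall ratio signal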
# Target sequence (Q9QUQ5 whole entry, looked up): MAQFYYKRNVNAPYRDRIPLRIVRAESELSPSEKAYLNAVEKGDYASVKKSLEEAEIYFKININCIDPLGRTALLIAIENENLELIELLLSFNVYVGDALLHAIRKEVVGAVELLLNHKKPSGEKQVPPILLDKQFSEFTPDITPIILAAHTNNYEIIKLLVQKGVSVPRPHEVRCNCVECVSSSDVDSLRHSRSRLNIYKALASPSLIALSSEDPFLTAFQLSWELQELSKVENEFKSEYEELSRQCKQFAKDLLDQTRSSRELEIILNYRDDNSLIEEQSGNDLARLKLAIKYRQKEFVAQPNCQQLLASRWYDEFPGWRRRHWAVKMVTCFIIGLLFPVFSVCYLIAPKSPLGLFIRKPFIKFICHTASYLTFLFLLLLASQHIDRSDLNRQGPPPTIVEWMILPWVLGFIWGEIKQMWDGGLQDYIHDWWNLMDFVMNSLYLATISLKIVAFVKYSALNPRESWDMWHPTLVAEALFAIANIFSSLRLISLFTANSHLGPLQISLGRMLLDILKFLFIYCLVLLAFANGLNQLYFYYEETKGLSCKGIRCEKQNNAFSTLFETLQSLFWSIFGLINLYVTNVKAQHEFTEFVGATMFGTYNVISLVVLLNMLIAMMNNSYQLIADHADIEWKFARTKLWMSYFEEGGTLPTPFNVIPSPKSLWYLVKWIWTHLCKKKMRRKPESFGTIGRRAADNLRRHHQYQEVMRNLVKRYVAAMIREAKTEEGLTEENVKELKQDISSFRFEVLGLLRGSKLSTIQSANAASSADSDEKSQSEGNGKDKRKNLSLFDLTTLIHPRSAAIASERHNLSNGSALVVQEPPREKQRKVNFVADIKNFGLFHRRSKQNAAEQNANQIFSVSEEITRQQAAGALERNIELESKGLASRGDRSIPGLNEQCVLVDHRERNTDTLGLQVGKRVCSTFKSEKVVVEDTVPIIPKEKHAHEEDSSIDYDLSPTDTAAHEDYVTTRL
#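 Assay system: TRPC4beta/mu-opioid receptor HEK293 cell line; compound dosing: single concentration per test compound; detection: Fluo4 Ca2+ flux fluorescence; evaluation: per-well B score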
# TRPC4 agonist: activators of mouse TRPC4 channel; Q9QUQ5; HEK293 TRPC4beta/mu-opioid, Fluo4 calcium fluorescence; hits give high values; B-score at 10 µM; 310,000 compounds, 0.49% hits; AID 2237;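 active means B-score above 5 SD of library B-scores, and initial fluorescence ratio not above library mean plus 5 SD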;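 further: positive B-score marks a calcium rise read as TRPC4 activation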
#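 Assay system: HEK293 cells stably co-expressing mouse TRPC4beta and mu-opioid receptor / Timing: Fluo4 dye loading 45 min at room temperature, 110 s recording / Signal: Fluo4 calcium-sensitive dye fluorescence, kinetic, 1 Hz baseline / Read-out: integrated baseline-normalised fluorescence ratio, converted to per-well B score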
# TRPC6 act: activates the mouse TRPC6 cation channel; B-score at 10 µM; 310,000 compounds, 0.13% hits; AID 2550; HEK293-TRPC6 membrane potential dye fluorescence; hits give high values;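 active means B-score of the integrated fluorescence ratio above library mean plus 3 SD, and starting fluorescence ratio within library mean plus 5 SD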;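 further: higher score means more depolarization so channel activation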
# TRPC6 inh: blocks the mouse TRPC6 cation channel. HEK293-TRPC6, membrane potential dye, ACh-evoked depolarization; hits give low values. B-score at 10 µM. 310,000 compounds, 1.1% hits. AID 2553;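 active means B-score under library mean minus 3 SD, initial fluorescence not abnormally high, positive integrated signal ratio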;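 further: B-score derived from integrated fluorescence ratio over the kinetic read; more negative B-score means stronger inhibition of depolarization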
# TRPC4 PAM: allosteric potentiators of mouse TRPC4 channel; Q9QUQ5; HEK293 TRPC4beta/mu-opioid, DAMGO EC20, Fluo-4 Ca2+ flux; hits give high values; B-score at 10 µM; 310,000 compounds, 0.42% hits; AID 2227;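 active means B-score of calcium response area above 5 SD of library B-scores, with initial fluorescence ratio within 5 SD of library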;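 further: B-score of integrated fluorescence ratio over time as area under calcium response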
# The depositor's hits bear a star; i = inactive; . = no result shown.
SMILES,CR mimetic SO,TRPC4 block,TRPC4 agonist,TRPC6 act,TRPC6 inh,TRPC4 PAM
Cc1c(OCC(=O)NCCCN2CCCC2=O)ccc2c3c(c(=O)oc12)CCCC3,96.7,i,i,i,i,i
CN(C)CCCN(C(=O)c1ccc(Br)s1)c1nc2cc3c(cc2s1)OCO3,82.6,-7*,i,i,i,i
COc1ccc(/C=N/NC(=O)c2ccc(NC(=O)C3CCCCC3)cc2)cc1O,111.6,i,i,i,i,i
CN(C)CCCN(C(=O)c1ccc2c(c1)OCCO2)c1nc2ccc(Cl)cc2s1,94.0,i,i,i,i,i
O=C(CN1CCCN(S(=O)(=O)c2ccc(F)cc2)CC1)Nc1ccccc1Br,105.1,-6*,i,i,i,i
O=C(CSc1nnc(-c2ccc(F)cc2)o1)c1ccc2c(c1)OCCO2,93.2,i,i,i,i,i
CCc1ccc(-c2nc(SCC(=O)c3c(N)n(C)c(=O)n(C)c3=O)n[nH]2)cc1,89.0,.,.,.,.,.
Cc1cccn2c(=O)c3cc(C(=O)NCCc4ccccc4)c(=N)n(CC4CCCO4)c3nc12 (centres undefined),101.8,i,i,i,i,i
COC(=O)c1sc(NC(=O)COc2cccc(C)c2)nc1C,97.7,i,i,i,i,i
CN(C(=O)COC(=O)/C=C/c1ccc2ccccc2n1)c1c(N)n(Cc2ccccc2)c(=O)[nH]c1=O,134.5,.,.,.,.,.
c1ccc(Nc2ncnc3sc4c(c23)CCC4)cc1,92.9,i,216*,i,i,i
CCN(CC)CCN(Cc1cc2ccc(C)cc2[nH]c1=O)C(=S)Nc1ccccc1C(=O)OC,104.4,-6*,i,i,i,i
COc1ccc(Nc2nc(-c3ccccc3)nc3ccccc23)c(OC)c1,122.8,i,i,i,i,i
CCN(CC)CCOC(=O)c1cccc(Br)c1,95.1,i,i,i,i,27*
O=C(NCc1ccc(F)cc1)C1CCC(CNc2c(N3CCCCC3)c(=O)c2=O)CC1 (centres undefined),63.5*,i,i,i,i,i
COc1cccc(OCC(=O)NC2CCCCC2)c1,84.7,i,i,i,i,31*
Cc1ccc(N(CC(=O)NC(C)c2ccccc2)S(=O)(=O)c2c(C)n[nH]c2C)cc1 (centres undefined),127.7,i,i,i,i,i
CCCCNC(=O)NC1(C(F)(F)F)Oc2ccccc2O1,97.8,i,i,i,i,i
N#C/C(=C\c1ccc(O)c(Br)c1)C(=O)N1CCCCC1,109.1,i,i,i,i,i
CCCNC(=O)N1CCN(c2nc(C(C)C)c3c(c2C#N)CC(C)(C)OC3)CC1,86.0,i,i,i,i,i
COc1cc(OC)c2c(-c3ccccc3)cc(=O)oc2c1C(CCN1CCOCC1)c1ccc(N(C)C)cc1 (centres undefined),87.9,.,.,.,.,.
CC(=O)NC(CC(=O)Nc1nc(-c2ccc(N(C)S(C)(=O)=O)cc2)cs1)c1ccccc1 (centres undefined),92.8,i,i,i,i,i
Cc1ccc(Oc2ncccc2N)c2c1CCC2,106.1,i,i,i,i,i
O=C(CS(=O)(=O)c1c[nH]c2ccccc12)N1CCCc2ccccc21,81.4,i,i,i,i,i
Cc1cc(NC(=O)C(C)SCC(=O)N(Cc2ccccc2)c2ccccc2)no1 (centres undefined),98.8,-7*,i,i,i,i
SMILES,CR mimetic SO,TRPC4 block,TRPC4 agonist,TRPC6 act,TRPC6 inh,TRPC4 PAM
Nc1c2c(nc3ccccc13)CCCC2,123.8,i,i,i,-5.35*,i
O=c1[nH]cnc2scc(-c3ccsc3)c12,103.5,i,i,i,i,i
O=C(ONC1=NCCCCC1)c1cccc([N+](=O)[O-])c1,101.6,i,i,i,i,i
Nc1ncc(Br)cc1S(=O)(=O)Nc1cc(C(F)(F)F)cc(C(F)(F)F)c1,118.8,i,46*,i,i,i
CCN(CC)CCN1C(=O)C2C(C(=O)Nc3cc(C)cc(C)c3)C3C=CC2(O3)C1C(=O)NC1CCCCC1 (centres undefined),93.2,i,47*,i,i,i
CCN1CCN(C(=O)C2CCN(c3nnc(C)c4c(C)n(-c5ccc(C)cc5)nc34)CC2)CC1,106.9,-5*,i,i,i,i
O=C(CSc1nnc(-c2ccc(F)cc2)o1)NC1CCCCC1,93.0,.,i,i,i,i
O=C(COC(=O)c1ccccc1C(=O)c1ccc(Cl)cc1)NCCc1ccccc1,103.8,i,i,i,i,14*
O=C1N=c2ccccc2=C1c1sc(=S)n(NC(=O)c2ccccc2)c1O,89.2,i,i,i,i,i
O=C(OCCN1CCN(c2ncc(C(F)(F)F)cc2Cl)CC1)c1ccc(F)cc1,90.6,i,i,i,i,10*
O=C1CSC(=Nc2ccc(Cl)cc2)N1Cc1ccco1,104.6,i,i,i,i,i
CN(CCOc1ccc(Cl)cc1)CC(O)c1ccccc1 (centres undefined),115.6,i,126*,i,i,i
Cc1cc(OC(F)F)ccc1NC(=S)NC1CCCC1,99.8,i,i,i,i,i
Cc1cc(-c2nn(-c3ccccc3F)cc2CN2CCC(C(N)=O)CC2)c(C)s1,103.7,i,i,i,i,i
COc1ccc(C(=O)C2CCCN(C3Cc4ccccc4C3)C2)cc1OC (centres undefined),82.3,i,87*,i,i,i
Cc1cc(OCC(=O)NNC(=S)NC(=O)c2ccc(Br)o2)ccc1Cl,95.4,i,i,i,i,16*
CCOc1ccc(CCNC(=O)c2ccc3c(=O)[nH]c4c(C(=O)NC(C)C)sc(=S)n4c3c2)cc1,96.6,i,i,i,i,18*
COc1ccc(C[C@H]2CN3C(=NC[C@H]3Cc3ccccc3)N2CCNC(=O)c2ccc(C)c(Br)c2)cc1,93.6,i,i,i,i,i
Cc1ccc(C)c2nc(Cl)c(C3NC(=O)c4ccccc4N3)cc12 (centres undefined),90.4,i,i,i,i,15*
CCOC(=O)C1(CCc2ccccc2)CCN(Cc2ccc(O)cc2)CC1,93.2,-6*,49*,i,i,i
